Results from ChEMBL document CHEMBL1124392, “Potential antitumor agents. 57. 2-Phenylquinoline-8-carboxamides as "minimal" DNA-intercalating antitumor agents with in vivo solid tumor activity” (J Med Chem, 1989).
The source made the active and inactive calls. The rule behind the calls is not given here.

Assays:
Nucleic Acid [1] = test: Binding constant to poly[d(A-T)] by ethidium bromide displacement; assay type: nucleic-acid assay
L1210 = test: Concentration to inhibit growth of murine leukemia cells in culture by 50%.; assay type: functional, cell-based; conditions: Mus musculus
Outline: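 Murine L1210 leukemia cells were grown in culture with drug for 40 h. IC50 is the drug concentration, in nM, that inhibits growth by 50%.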

[2] = test system: Lewis lung carcinoma cell line; test: Percentage increase in lifespan of mice treated at 100 mg/kg/day on days 5, 9, 13 after intravenous up to the toxic dose levels tested; assay type: functional, organism-based; conditions: Mus musculus
Outline: (§1)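 Mice were inoculated intravenously with 10^6 Lewis lung carcinoma cells. Drug was given ip in 30% v/v ethanol/water on days 5, 9 and 13. ILS is the percentage increase in lifespan at the optimal dose, with six animals per group.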

P388 [3] = test: Percentage increase in lifespan of mice treated at 100 mg/kg/day on days 1, 5, 9 after intraperitoneal inoculation of P388 leukemia cells
Nucleic Acid [4] = test: Binding constant to poly[d(G-C)] by ethidium bromide displacement; assay type: nucleic-acid assay
P388 [5] = test: Percentage increase in lifespan of mice treated at 150 mg/kg/day on days 1, 5, 9 after intraperitoneal up to the toxic dose levels tested; conditions: Mus musculus
P388 [6] = test: Percentage increase in lifespan of mice treated at 100 mg/kg/day on days 1, 5, 9 after intravenous inoculation of P388 leukemia cells; assay type: functional, Mus musculus; conditions: for ILS at 100 mg/kg/day: Mus musculus, P388
[7] = pKa determined in aqueous solutions spectrophotometrically
[8] = test system: Lewis lung carcinoma cell line; test: Percentage increase in lifespan of mice treated at 65 mg/kg/day on days 5, 9, 13 after intravenous inoculation of lewis lung carcinoma cells; assay type: functional, Mus musculus
Outline: (§2)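 Mice were given 10^6 Lewis lung carcinoma cells intravenously. Drug was dosed intraperitoneally on days 5, 9 and 13 as a solution in 0.1 mL of 30% v/v ethanol/water, with groups of six animals. Read-out was the percentage increase in lifespan of treated tumor-bearing mice.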

P388 [9] = test: Percentage increase in lifespan of mice treated at 65 mg/kg/day on days 1, 5, 9 after […] up to the toxic dose levels tested; assay type: functional, organism-based; conditions: Mus musculus
Outline: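 Mice were inoculated intraperitoneally with 10^6 P388 leukemia cells. Drug was given ip in 30% v/v ethanol/water on days 1, 5 and 9. ILS is the percentage increase in lifespan of treated over untreated tumor-bearing animals at the optimal dose, with six animals per group. Values above 20% count as significant, and long-term survivors were scored at 50 days.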

P388 [10] = test: Percentage increase in lifespan of mice treated at 65 mg/kg/day on days 1, 5, 9 after intraperitoneal up to the toxic dose levels tested; conditions: Mus musculus
[11] = test system: Lewis lung carcinoma cell line; test: Percentage increase in lifespan of mice treated at 150 mg/kg/day on days 5, 9, 13 after intravenous inoculation of lewis lung carcinoma cells; assay type: functional, Mus musculus; outline: as §2
[12] = test system: Lewis lung carcinoma cell line; test: Percentage increase in lifespan of mice treated at 100 mg/kg/day on days 5, 9, 13 after intravenous inoculation of lewis lung carcinoma cells; assay type: functional, Mus musculus; outline: as §2
P388 [13] = test: Percentage increase in lifespan of mice treated at 225 mg/kg/day on days 1, 5, 9 after intraperitoneal inoculation of P388 leukemia cells
Nucleic Acid [14] = test: Binding constant for poly[d(A-T)] by ethidium bromide displacement; assay type: nucleic-acid assay
Nucleic Acid [15] = test: Binding constant for poly[d(G-C)] by ethidium bromide displacement; assay type: nucleic-acid assay
P388 [16] = test: Percentage increase in lifespan of mice treated at 45 mg/kg/day on days 1, 5, 9 after intraperitoneal up to the toxic dose levels tested; conditions: Mus musculus
[17] = test system: Lewis lung carcinoma cell line; test: Percentage increase in lifespan of mice treated at 65 mg/kg/day on days 5, 9, 13 after intravenous up to the toxic dose levels tested; assay type: functional, organism-based; conditions: Mus musculus; outline: as §1
P388 [18] = test: Percentage increase in lifespan of mice treated at 65 mg/kg/day on days 1, 5, 9 after intraperitoneal inoculation of P388 leukemia cells
P388 [19] = test: Percentage increase in lifespan of mice treated at 100 mg/kg/day on days 1, 5, 9 after intraperitoneal up to the toxic dose levels tested; conditions: Mus musculus

| SMILES | Log K (Nucleic Acid [1]) | IC50 (L1210) [nM] | ILS [2] | ILS (P388 [3]) | Log K (Nucleic Acid [4]) | further results |
| --- | --- | --- | --- | --- | --- | --- |
| CN(C)CCNC(=O)c1cccc2ccc(-c3ccc(S(C)(=O)=O)cc3)nc12 | 5.68 | 5800 | inactive | 29 | – | – |
| CN(C)CCNC(=O)c1cccc2ccc(-c3ccc(-c4ccccc4)cc3)nc12 | 6.88 | 1290 | – | – | 6.96 | ILS (P388 [5]): inactive |
| COc1ccc(-c2ccc3cccc(C(=O)NCCN(C)C)c3n2)cc1 | 6.4 | 1290 | inactive | – | 6.27 | ILS (P388 [6]): 42; pKa [7]: 3.28 |
| CN(C)CCNC(=O)c1cccc2ccc(-c3ccc4ccccc4c3)nc12 | 7 | 860 | – | – | 7.35 | ILS (P388 [5]): inactive |
| CN(C)CCNC(=O)c1cccc2ccc(-c3ccc([N+](=O)[O-])cc3)nc12 | 6.28 | 290 | – | – | 6.13 | ILS [8]: 85; ILS (P388 [6]): 58 |
| CN(C)CCCCCNC(=O)c1cccc2ccc(-c3ccccc3)nc12 | 5.9 | 1300 | inactive | – | 5.73 | ILS (P388 [9]): inactive |
| O=C(NCCN1CCOCC1)c1cccc2ccc(-c3ccccc3)nc12 | 6.12 | 44 | – | – | 5.61 | ILS (P388 [10]): inactive |
| CN(C)CCCNC(=O)c1cccc2ccc(-c3ccccc3)nc12 | 5.9 | 1140 | inactive | – | 5.62 | ILS at 100 mg/kg/day (P388 [6]): 71% |
| CN(C)CCNC(=O)c1cccc2ccc(-c3ccc(N)cc3)nc12 | 6.42 | 200 | – | 28 | 6.96 | ILS [11]: 59 |
| CN(C)CCCCNC(=O)c1cccc2ccc(-c3ccccc3)nc12 | 6.19 | 680 | – | 93 | 5.89 | – |
| CN(C)CCNC(=O)c1cccc2ccc(-c3cccnc3)nc12 | 5.81 | 840 | – | 58 | 6.09 | ILS [12]: 55 |
| COc1cccc(-c2ccc3cccc(C(=O)NCCN(C)C)c3n2)c1 | 6.3 | 860 | – | – | 6.41 | ILS (P388 [13]): 46 |
| CN(C)CCNC(=O)c1cccc2ccc(-c3ccncc3)nc12 | 5.82 | 170 | – | – | 6.32 | ILS [8]: 191 |
| CN(C)CCNC(=O)c1cccc2ccc(-c3ccc(F)cc3)nc12 | 6.74 | 730 | inactive | 24 | 6.66 | – |
| CC(=O)Nc1ccc(-c2ccc3cccc(C(=O)NCCN(C)C)c3n2)cc1 | – | 600 | – | – | – | Log K (Nucleic Acid [14]): 6.49; ILS (P388 [9]): inactive; Log K (Nucleic Acid [15]): 7.07 |
| CN(C)CCNC(=O)c1cccc2ccc(-c3ccc(NS(C)(=O)=O)cc3)nc12 | 6.04 | 1330 | – | – | 6.22 | ILS (P388 [16]): inactive |
| CN(C)CCNC(=O)c1cccc2ccc(-c3ccc(Cl)cc3)nc12 | 6.08 | 1170 | – | 52 | 5.99 | ILS [8]: 45; pKa [7]: 2.42 |
| CN(C)CCNC(=O)c1cccc2ccc(-c3ccccc3Cl)nc12 | 5.32 | 8100 | – | – | 5.12 | ILS (P388 [9]): inactive |
| CN(C)CCNC(=O)c1cccc2ccc(-c3ccc(I)cc3)nc12 | 6.8 | 400 | inactive | 48 | 6.87 | – |
| Br.Br.CN(C)CCNC(=O)c1cccc2ccc(-c3ccc(O)cc3)nc12 | 6.3 | 1280 | inactive | – | 6.48 | ILS (P388 [6]): 22 |
| CN(C)CCNC(=O)c1cccc2ccc(-c3ccc(Br)cc3)nc12 | 6.63 | 600 | inactive | 72 | 6.68 | – |
| CN(C)CCNC(=O)c1cccc2ccc(-c3cccc(Cl)c3)nc12 | 6.05 | 1200 | – | – | 6.47 | ILS [17]: inactive; ILS (P388 [18]): 40 |
| CN(C)CCNC(=O)c1cccc2ccc(-c3ccccc3)nc12 | 5.98 | – | – | – | 5.92 | ILS at 100 mg/kg/day ([12]; Mus musculus, Lewis lung carcinoma): 70%; ILS at 100 mg/kg/day (P388 [6]): 91% |
| O=C(NCCNCCO)c1cccc2ccc(-c3ccccc3)nc12 | 6.22 | 36 | – | – | 6.31 | ILS [17]: inactive; ILS (P388 [10]): inactive |
| CN(C)CCNC(=O)c1cccc2ccc(-c3ccc(C(F)(F)F)cc3)nc12 | 6.64 | 2100 | inactive | – | 6.72 | ILS (P388 [19]): inactive |
| CN(C)CCNC(=O)c1cccc2ccc(-c3ccccn3)nc12 | 5.82 | 1640 | – | – | 5.85 | ILS [12]: 84; ILS (P388 [6]): 73 |
